Laboratory results from PubChem BioAssay AID652186 (Vanderbilt Specialized Chemistry Center, 2013).
Activity calls are given as the source filed them. The rule behind the calls is not given here.

Molecular target: Metabotropic glutamate receptor 8 (Rattus norvegicus) (UniProt P70579)
Assay: mGlu8 modulation of glutamate calcium response, selectivity assay for mGlu5 silent allosteric modulator project, cell-based, rat, HEK293A, Galpha15, Fluo4 calcium (AID 652186)
Conditions: HEK293A rmGlu8+Galpha15, glutamate CRC
Summary of the method: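 Assay system: Rat mGlu8 co-expressed with Galpha15 in HEK293 cells | Times: Fluo4-AM loading 60 min/37°C, compound 20 s, glutamate 80 s | Technique: Calcium mobilization by fluorescence of Fluo4-AM dye, 1 µM | Medium: HBSS, pH 7.4, with 2.5 mM probenecid and 20 mM HEPES | Probe or stimulus: Glutamate, 9 concentrations, 10 nM–1 mM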

Sequence of Metabotropic glutamate receptor 8 (Rattus norvegicus) (P70579 whole entry, looked up): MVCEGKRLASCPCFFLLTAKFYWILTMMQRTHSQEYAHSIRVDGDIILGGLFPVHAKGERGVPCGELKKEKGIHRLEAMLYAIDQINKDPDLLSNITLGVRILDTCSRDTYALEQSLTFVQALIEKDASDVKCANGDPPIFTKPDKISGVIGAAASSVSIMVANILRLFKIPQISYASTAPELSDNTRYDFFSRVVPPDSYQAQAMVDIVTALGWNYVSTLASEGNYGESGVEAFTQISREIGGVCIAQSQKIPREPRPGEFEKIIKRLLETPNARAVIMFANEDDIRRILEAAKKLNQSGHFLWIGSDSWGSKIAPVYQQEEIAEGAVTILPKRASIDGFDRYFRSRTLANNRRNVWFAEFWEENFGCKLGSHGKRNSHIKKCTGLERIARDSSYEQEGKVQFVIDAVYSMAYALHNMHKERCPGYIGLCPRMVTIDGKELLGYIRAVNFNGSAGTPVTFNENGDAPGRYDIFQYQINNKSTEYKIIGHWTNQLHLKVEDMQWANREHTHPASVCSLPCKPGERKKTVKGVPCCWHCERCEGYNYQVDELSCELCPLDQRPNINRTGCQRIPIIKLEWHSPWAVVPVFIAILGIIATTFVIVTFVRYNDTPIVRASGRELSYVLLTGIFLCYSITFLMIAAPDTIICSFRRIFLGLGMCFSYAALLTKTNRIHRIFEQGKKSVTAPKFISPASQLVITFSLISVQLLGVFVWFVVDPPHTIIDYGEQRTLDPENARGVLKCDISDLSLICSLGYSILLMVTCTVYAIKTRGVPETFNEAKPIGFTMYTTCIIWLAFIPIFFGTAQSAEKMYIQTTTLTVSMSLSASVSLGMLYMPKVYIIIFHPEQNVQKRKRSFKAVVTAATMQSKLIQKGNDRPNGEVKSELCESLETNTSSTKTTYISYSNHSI

glutamate EC50 in presence of 10 uM compound (vehicle ~3 uM): inactive
Compound: O=C(c1ccc(C#Cc2cccc(F)c2)cn1)N1CC2CC2C1 (stereo unspecified)
